# According to ChEMBL document CHEMBL4024711, “Design, synthesis and biological evaluation of novel nitric oxide-donating protoberberine derivatives as antitumor agents” (Eur J Med Chem, 2017):
# pIC50: −log10 of the molar value. Active and inactive are the calls of the source. No cut-off for these calls is given here.
# Columns and labels:
# [1] = tested on: HepG2; assay: Cytotoxicity against human HepG2 cells after 72 hrs by MTT assay; type: functional, cell-based; settings: HepG2, 72 h
# Method in brief: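 MTT assay. Cells were plated and grown 24 h at 37 °C, 5% CO2, then exposed to compound in medium with 0.1% DMSO for 72 h. MTT (5 mg/mL in PBS) was added for 4 h and absorbance read at 490 nm. IC50 was taken from dose-response curves; at least three independent experiments.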
# [2] = Induction of NO release assessed as nitrite formation in PBS at 100 uM up to 300 mins by Griess assay
# Method in brief: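 Compound at 100 μM was incubated at 37 °C in PBS, pH 7.4, containing 2% DMSO and 5.0 mM L-cysteine, in acellular or HepG2 cell lysates, and sampled over time. Samples were mixed with Griess reagent at 37 °C for 15 min and read at 540 nm. Nitrite was quantified against a sodium nitrite standard curve, in triplicate.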
Structure (SMILES),pIC50 [1],Activity [2]
COc1cc2c(cc1OC)-c1cc3ccc(OC)c(OCCCCCCCCCCO[N+](=O)[O-])c3c[n+]1CC2,5.25,–
COc1ccc2cc3[n+](cc2c1OC(=O)CCCCCCCCCO[N+](=O)[O-])CCc1cc2c(cc1-3)OCO2,< 4.00,–
COc1cc2c(cc1OC)-c1c(Br)c3ccc(OC)c(OCCCCCCCCCCCCO[N+](=O)[O-])c3c[n+]1CC2,5.70,–
COc1cc2c(cc1OC)-c1cc3ccc(OC)c(OCCCCCCCCCCCCO[N+](=O)[O-])c3c[n+]1CC2,5.59,–
COc1ccc2c(Br)c3[n+](cc2c1OCCCCCCCCO[N+](=O)[O-])CCc1cc2c(cc1-3)OCO2,5.38,Active
